Data published in publication PMC5035717 (Cell, 2016).
Changes are numbered by the printed parent chain. “Also recorded” adds a separate entry of the source. Read-outs that look alike come from different tables or passages of the source. One block for each molecule: values may come before it.

Experiments:
[1] = tested on: endogenous Smo in NIH-3T3 cells; assay: Ciliary recruitment of endogenous Smo in sterol-depleted NIH-3T3 cells; assay type: cell-based; details: for Recruitment of endogenous Smo to cilia: agent alone; for Rescue of Smo recruitment to cilia in response to Shh: sterols added back as MCD complexes (100 μM)
Method in brief: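 Confluent NIH-3T3 cells starved overnight in DMEM, then sterol-depleted with 1.5% MCD for 30 min. Kept in DMEM with 40 μM pravastatin throughout. Sterols added back 1 h as MCD complexes, then overnight with agents or Shh (conditioned medium from 293T cells expressing human Shh aa 1–197). Stained with anti-acetylated tubulin (1:5000) and anti-mSmo (1 μg/mL final); ciliary Smo intensity quantified automatically.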

[2] = biological target: T1, XSmoG84S ectodomain (Xenopus laevis, UniProt Q98SW5, G84S); details: read-out: IC50, competition of BODIPY-cyclopamine binding
T1 sequence (Q98SW5 35-189 G84S): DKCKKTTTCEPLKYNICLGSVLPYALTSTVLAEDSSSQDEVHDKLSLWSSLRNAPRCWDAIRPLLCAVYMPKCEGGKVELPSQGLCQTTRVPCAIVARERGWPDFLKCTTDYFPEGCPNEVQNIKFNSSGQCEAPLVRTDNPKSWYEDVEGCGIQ
Method in brief: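 Purified E. coli-expressed Xenopus Smo G84S ectodomain incubated with BODIPY-cyclopamine (5 nM) and varying concentrations of unlabeled competitor for 1 h at room temperature. Fluorescence polarization read on a plate reader and converted to anisotropy. Measured in triplicate; IC50 obtained by fitting competition curves.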

[3] = biological target: mSmoG115S (Mus musculus, UniProt P56726, G115S); assay: Hh pathway activity by qPCR for Gli1 in Smo-null cells rescued with mSmoG115S; assay type: cell-based
[4] = biological target: T2, XSmo ectodomain (Xenopus laevis, UniProt Q98SW5); assay type: binding
T2 sequence (Q98SW5 35-189): T1 sequence (Q98SW5 35-189 G84S) with S50G

[5] = biological target: T2, XSmo ectodomain; assay: Circular dichroism; assay type: binding; details: small molecule 25 μM; CD signal at 225 nm; protein alone Tm=62.1°C
[6] = biological target: mSmoG115S/E164L (Mus musculus, UniProt P56726, E164L/G115S); assay type: cell-based
[7] = biological target: mSmoG115F (Mus musculus, UniProt P56726, G115F); assay: Hh pathway activity by qPCR for Gli1 in Smo-null cells rescued with mSmoG115F; assay type: cell-based
[8] = tested on: Hh signaling in NIH-3T3 cells; assay: Synergy with Shh in activating Hh signaling in NIH-3T3 cells; assay type: cell-based, mouse
[9] = biological target: mSmoE164L (Mus musculus, UniProt P56726, E164L); assay: Hh pathway activity by qPCR for Gli1 in Smo-null cells rescued with mSmoE164L; assay type: cell-based
[10] = biological target: mSmoD99A (Mus musculus, UniProt P56726, D99A); assay: Hh pathway activity by qPCR for Gli1 in Smo-null cells rescued with mSmoD99A; assay type: cell-based
[11] = biological target: T2, XSmo ectodomain; assay: Fluorescence polarization binding of BODIPY probes to purified XSmo ectodomain; details: XSmo ectodomain (amino acids 35–189), probe 5 nM
Method in brief: (§1)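 Xenopus Smo CRD (aa 35–154) or ectodomain (aa 35–189; wild type or G84S) expressed in E. coli as thioredoxin-His6 fusions. Purified by Ni-NTA, glutathione redox refolding and size exclusion. Increasing protein amounts mixed with BODIPY FL probes (5 nM) in 20 mM HEPES pH 7.5, 100 mM NaCl, 1 h at room temperature. FP converted to anisotropy; triplicate; Kd from curve fitting.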

[12] = biological target: T3, XSmoCRD (Xenopus laevis, UniProt Q98SW5); assay: Fluorescence polarization binding of BODIPY probes to purified XSmoCRD; details: XSmoCRD (amino acids 35–154), probe 5 nM
T3 sequence (Q98SW5 35-154): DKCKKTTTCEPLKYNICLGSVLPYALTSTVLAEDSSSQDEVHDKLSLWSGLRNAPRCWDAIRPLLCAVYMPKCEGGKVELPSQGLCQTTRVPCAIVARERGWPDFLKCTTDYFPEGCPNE
Method in brief: as §1

[13] = biological target: T1, XSmoG84S ectodomain; assay type: binding
Method in brief: as §1

[14] = biological target: mSmoD477G/E522K (Mus musculus, UniProt P56726, D477G/E522K); assay: BODIPY-cyclopamine binding to mCherry-tagged mSmoD477G/E522K in 293T cells; details: 50 nM
Method in brief: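 mCherry-tagged mutant mSmo transiently expressed in 293T cells. Cells washed into serum-free OptiMEM, then incubated 1 h with BODIPY-cyclopamine, with or without SANT1 competitor (10 μM). Fixed in 3.6% formaldehyde/PBS for 30 min at room temperature and washed with TBST. BODIPY and mCherry signals imaged by epifluorescence microscopy.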

[15] = tested on: mSmoΔCRD; assay: Ciliary localization of mSmoΔCRD in rescued Smo-null cells; assay type: cell-based, mouse; details: with or without sterol depletion
Method in brief: (§2)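 Smo-null cells rescued with the mSmo construct, grown on glass coverslips. Confluent cultures starved overnight in DMEM, then sterol-depleted with 1.5% MCD in DMEM for 30 min. Later incubations with agents in DMEM plus 40 μM pravastatin. Immunofluorescence used anti-acetylated tubulin as cilia marker; ciliary Smo intensity quantified by automated image analysis, at least 300 cilia per condition.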

[16] = biological target: mSmo (Mus musculus, UniProt P56726); assay: Ciliary localization of mSmo in rescued Smo-null cells; assay type: cell-based; details: with or without sterol depletion
Method in brief: as §2

[17] = biological target: wild-type mSmo (Mus musculus, UniProt P56726); assay type: cell-based; details: for Effect on Hh pathway activity (Gli1 mRNA): mSmo, irrespective of sterol depletion; for Activation of Hh signaling (in words): wild-type mSmo, sterols delivered as MCD complexes
[18] = tested on: mSmoΔCRD; assay type: cell-based, mouse; details: irrespective of sterol depletion

Activation of Hh signaling (in words) [3]: strongly activated
Molecule: CC(C)CCC[C@@](C)(O)[C@H]1CC[C@H]2[C@@H]3CC=C4C[C@@H](O)CC[C@]4(C)[C@H]3CC[C@@]21C [20(R)-OHC]

Activation of Hh signaling (in words) [6]: do not respond
Activation of Hh signaling (in words) [7]: does not activate
IC50 [2]: 44 µM
Activation of Hh signaling (in words) [9]: significantly decreases activation
Activation of Hh signaling (in words) [10]: do not respond
Activation of Hh signaling (in words) [3]: reduced
Molecule: CCCCCC(C)(O)[C@H]1CC[C@H]2[C@@H]3CC=C4C[C@@H](O)CC[C@]4(C)[C@H]3CC[C@]12C (stereo partly drawn) [20(S)-OHC-Pent]
Synergy with Shh [8]: does not synergize

Ciliary localization of mSmo [16]: accumulate in cilia
Effect on Hh pathway activity (Gli1 mRNA) [17]: activated
Activation of Hh signaling (in words) [10]: robust activation
Molecule: CNC1CCC(N(Cc2cccc(-c3ccncc3)c2)C(=O)c2sc3ccccc3c2Cl)CC1 (stereo not shown) [SAG]
Ciliary localization of mSmoΔCRD [15]: accumulate in cilia
Recruitment of endogenous Smo to cilia [1]: strongly recruit
Effect on Hh pathway activity (Gli1 mRNA) [18]: activated

Ciliary localization of mSmo [16]: reduced
Effect on Hh pathway activity (Gli1 mRNA) [17]: inhibited
Molecule: Cc1nn(-c2ccccc2)c(C)c1/C=N/N1CCN(Cc2ccccc2)CC1 [SANT1]
Ciliary localization of mSmoΔCRD [15]: reduced
Effect on Hh pathway activity (Gli1 mRNA) [18]: inhibited

Activation of Hh signaling (in words) [6]: activate
IC50 [4]: 2.4 µM
Activation of Hh signaling (in words) [7]: responds
Melting temperature (Tm) of XSmo ectodomain [5]: 65.3 °C
Synergy with Shh ([17]; Smo-null cells rescued with wild type mSmo, sterols 5 μM as MCD complexes): synergizes
Rescue of mSmo activation by Shh after sterol depletion ([17]; add-back 100 μM MCD complex): rescues
Activation of Hh signaling (in words) [17]: activate
Activation of Hh signaling (in words) ([17]; listed as Cholesterol): activates Hh signaling
Activation of Hh signaling (in words) [10]: defective
Activation of Hh signaling (in words) [3]: activate
Molecule: CC(C)CCC[C@@H](C)[C@H]1CC[C@H]2[C@@H]3CC=C4C[C@@H](O)CC[C@]4(C)[C@H]3CC[C@]12C [cholesterol]
Rescue of Smo recruitment to cilia in response to Shh [1]: rescued
Synergy with Shh [8]: synergizes

Kd [11]: 0.138 µM
Kd [12]: 0.225 µM
Molecule: BODIPY-20(S)-hydroxycholesterol [BODIPY-20(S)-OHC]

Kd [11]: 1.4 µM
Kd [12]: 1.36 µM
Molecule: BODIPY-22-azacholesterol [BODIPY-22-NHC]

Continued, molecule first:

Molecule: CC(C)CCC[C@@H](C)[C@H]1CC[C@H]2[C@@H]3C(O)C=C4C[C@@H](O)CC[C@]4(C)[C@H]3CC[C@]12C (stereo partly shown) [7-hydroxycholesterol]
Recruitment of endogenous Smo to cilia [1]: inactive

Molecule: CCCCC[C@@](C)(O)[C@H]1CC[C@H]2[C@@H]3CC=C4C[C@@H](O)CC[C@]4(C)[C@H]3CC[C@@]21C [20(R)-OHC-Pent]
IC50 [2]: 5.5 µM

Molecule: CC(C)CCC[C@](C)(O)[C@H]1CC[C@H]2[C@@H]3CC=C4C[C@@H](O)CC[C@]4(C)[C@H]3CC[C@@]21C [20(S)-OHC, 20(S)-hydroxycholesterol]
IC50 [4]: 1.8 µM
Melting temperature (Tm) of XSmo ectodomain [5]: 66.5 °C

Molecule: C[C@H](CCCC(C)(C)F)[C@H]1CC[C@H]2[C@@H]3CC=C4C[C@@H](O)CC[C@]4(C)[C@H]3CC[C@]12C [25F-cholesterol, 25-fluorocholesterol]
Rescue of Smo recruitment to cilia in response to Shh [1]: rescued

Molecule: CC1=C2CC3C(CC=C4C[C@@H](O)CCC43C)C2CCC12O[C@@H]1CC(C)CN(CCNC(=O)CCCCCNC(=O)CCC3=[N+]4C(=Cc5c(C)cc(C)n5[B-]4(F)F)C=C3)C1C2C (stereo partly shown) [BODIPY-cyclopamine]
Kd [11]: 0.434 µM
Kd [12]: 0.389 µM
Kd [13]: 0.621 µM
Binding to mSmoD477G/E522K in cells (fluorescence microscopy) [14]: does not bind

Molecule: C[C@H](CCCC(F)(C(F)(F)F)C(F)(F)F)[C@H]1CC[C@H]2[C@@H]3CC=C4C[C@@H](O)CC[C@]4(C)[C@H]3CC[C@]12C [F7-cholesterol]
Rescue of Smo recruitment to cilia in response to Shh [1]: rescued

Molecule: CC(C)CCC[C@@H](C)[C@H]1CC[C@H]2[C@@H]3CC[C@H]4C[C@@H](O)CC[C@]4(C)[C@H]3CC[C@]12C [cholestanol]
Binding to XSmo ectodomain (in words) ([4]; competition of BODIPY-cyclopamine): inactive; also recorded: does not bind
Melting temperature (Tm) of XSmo ectodomain [5]: 62.9 °C
Activation of Hh signaling (in words) [17]: inactive

Molecule: CC1=C2C[C@H]3[C@@H](CC=C4C[C@@H](O)CC[C@@]43C)[C@@H]2CC[C@]12O[C@@H]1C[C@H](C)CN[C@H]1[C@H]2C [cyclopamine]
IC50 [4]: 4.5 µM
Melting temperature (Tm) of XSmo ectodomain [5]: 66.6 °C
